The values that follow come from ChEMBL document CHEMBL1140207, “A small molecule inhibitor, 1,2,4,5-benzenetetraamine tetrahydrochloride, targeting the y397 site of focal adhesion kinase decreases tumor growth” (J Med Chem, 2008).

The test has as its system C8161. Kind of test: Cytotoxicity against human C8161 cells assessed as decrease in cell viability at 100 uM after 24 hrs by MTT assay. The format is functional, cell-based. In outline: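 Cells from breast cancer and melanoma lines were exposed to compound for 24 h and viability was read by MTT assay. A reference FAK inhibitor served as the control.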
(In general: Formazan colour is commonly taken as a measure of viable cells.)

Active and inactive are the calls of the source. The rule behind the calls is not given here.

For `Brc1ccc(C[N+]23CN4CN(CN(C4)C2)C3)cc1`, the result was Active.

On to `O=S1(=O)N2CN3CCN(C2)CN1C3`, for which the result was Active.
